This is a sample that favours compounds with a hit; in the whole collection about 2.6% have one here.
Ecoli rRNA inh = inhibits bacterial ribosomal RNA function over humanized ribosomes; E. coli WT GFP vs humanized-ribosome RFP mutants, fluorescence, 24 h; stronger effect = lower value; DMSO median 0, no signal -100; GFP signal change (wild-type ribosome), % (test concentration not listed); actives 1.6% (n = 350,000); AID 720706;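 active = significant combined selectivity score with lowered wild-type GFP, culture density cut under 30%, mutant RFP and density less affected; inactive = any of these conditions unmet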
miR-122 sensor = inhibitors of miR-122 in Huh7 cells; Huh7 miR-122 Renilla luciferase sensor, 48 h; neutral wells = 0, positive control = 100; activation (reporter increase), % at 12.5 µM; actives 0.3% (n = 340,000);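 active = mean replicate activation score at least 90 and every replicate individually at or above 90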;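 note: higher luciferase means less miR-122 activity so hits act as miR-122 inhibitors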
HIV Env fusion = inhibitors of HIV Env-mediated cell fusion; HeLa-JRFL Env/CEM21 cell fusion, luciferase; inhibition, % at 12.3 µM; actives 1.1% (n = 360,000); AID 651610;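 active = mean replicate inhibition score of at least 50 and every replicate individually at or above 50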
S100A4 inh HTS = inhibitors of human S100A4 binding to myosin IIA peptide; S100A4/TAMRA-MyoIIA peptide fluorescence polarization; inhibition, % at 10.7 µM; actives 0.14% (n = 360,000); AID 652163;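 active = mean inhibition of at least 70% across replicates, with every replicate also reaching that level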
Target sequence (P26447 whole entry, looked up): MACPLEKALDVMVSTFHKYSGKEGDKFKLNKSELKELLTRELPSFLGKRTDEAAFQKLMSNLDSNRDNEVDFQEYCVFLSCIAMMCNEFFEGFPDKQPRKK
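assay system = human S100A4 monomer with TAMRA-labelled myosin IIA peptide | also added = labelled myosin peptide probe, 5 nM | incubation = 5 min between mix addition and reading | control set = DMSO and TFP controls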
Vif inh = HIV Vif inhibition; actives 0.35% (n = 340,000); AID 602346; HEK293T cells, Vif self-association by quenched fluorescence, imaging, 24 h; inhibition, % at 7.49 µM; in the data active = inhibition above about 50%, passing the limit was not always enough
FN deposition inh = fibronectin deposition inhibition | AH1F fibroblasts, Alexa488-fibronectin deposition fluorescence, overnight | inhibition, % at 12.6 µM | actives 0.086% (n = 350,000);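 active = mean inhibition across replicates of 30% or more, regardless of how many single replicates reach that level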
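Material – AH1F fibroblast monolayer, labelled fibronectin deposition · Reagent – labelled fibronectin 24 nM · Timing – 1 h adhesion, overnight exposure · Measured by – fluorescence at 485 nm excitation, 525 nm emission · Read-out – inhibition of fibronectin deposition signal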
Hits are given with their value; i = inactive; ? = inconclusive; nt = not tested or not shown; ! = a repeat was not active; [ ] = remark or other dose.

SMILES	Ecoli rRNA inh	miR-122 sensor	HIV Env fusion	S100A4 inh HTS	Vif inh	FN deposition inh
C/C(=N\Nc1ccc(S(=O)(=O)Nc2ccc(Cl)cc2)cc1[N+](=O)[O-])c1ccc(N2CCOCC2)cc1	nt	170	i	nt	i	i
CCOC(=O)c1c(N)sc(C(O)(C(F)(F)F)C(F)(F)F)c1-c1ccc(OC)cc1OC	-26.9	i	nt	i	i	nt
c1ccc(CNc2ncnc3ccccc23)cc1	nt	i	106!	i	i	i
COc1ccc([Si](C)(C)[C@@H]2[C@@H](CCO)O[C@]3(C(=O)N4c5c(cc(OC)cc53)C(C)=CC4(C)C)[C@H]2C)cc1	nt	nt	90[16.7 µM]	i	nt	nt
Cc1ccc(NC(=O)COC(=O)c2cccnc2Cl)cc1S(=O)(=O)N1CCOCC1	-25	i	i	i	i	i
CN1/C(=C\C=C(/C#N)C(=O)Nc2ccc(Cl)cc2)C(C)(C)c2ccccc21	nt	nt	i	nt	nt	i
CC(C)Cn1c(N)c(C(=O)CSc2nc3ccccc3n2C)c(=O)n(C)c1=O	nt	i	i	nt	i	nt
COc1ccc(NC(=O)/C=C/c2ccccc2[N+](=O)[O-])c(OC)c1	-23	nt	i	i	i	i
CC(C)NC(=O)Nc1ccc2c(c1)C(=O)N(C)C[C@@H](C)[C@H](CN(C)S(C)(=O)=O)O2	i	nt	nt	nt	nt	i
O=C(C[C@H]1CC[C@H](NC(=O)c2cnccn2)[C@@H](CO)O1)NCc1ccccc1F	i	i	i	i	nt	i
O=C(C1CCCC1)N1CC(=O)N2[C@H](CO)[C@H](c3ccc(-c4cccnc4)cc3)[C@H]2C1	i	nt	nt	i	nt	i
COc1ccc(C2=NN(CCC(=O)NC3CCC(C)CC3)C(=O)CC2)cc1 (stereo not given)	i	i	i	88	i	i
COCC(=O)N(C)C[C@H]1Oc2ncc(C3=CCCC3)cc2C(=O)N([C@H](C)CO)C[C@H]1C	i	nt	i	i	nt	nt
COc1ccc(S(=O)(=O)Nc2ccc(C)c(S(=O)(=O)N3CCOCC3)c2)cc1[N+](=O)[O-]	i	98	i	i	i	nt
COc1ccc(/C=C/C(=O)Nc2cc(S(=O)(=O)N3CCCCC3)ccc2N2CCCCC2)cc1OC	nt	i	i	nt	i	i
COc1ccc(CN2CC3(CCN(Cc4ccccn4)CC3)c3c(n(C)c4cc(OC)ccc34)[C@H]2CO)cc1	i	nt	nt	nt	nt	nt
COc1ccc(/C=C/c2ccc3cccc(O)c3n2)c(OC)c1OC	i	i	i	i	i	35
COc1ccc(OCc2n(CC(=O)OC3CC(C)CCC3C(C)C)c3ccccc3[n+]2C)cc1 (stereo not given)	i	i	87	i	i	i
COCC(=O)Nc1ccc2c(c1)C(=O)N(C)C[C@@H](OC)[C@@H](C)CN(Cc1ccccn1)[C@@H](C)CO2	i	nt	i	i	nt	i
[N-]=[N+]=NCc1ccccc1C[C@]1(C(=O)N2CCCCC2)N=C(c2ccc(OCCCO)cc2)O[C@H]1c1ccccc1	nt	nt	68[16.7 µM]	i	nt	nt
Cc1cccc(C)c1NC(=O)COn1nnc2ccc(C(F)(F)F)cc21	i	nt	i	i	i	i
CCOc1ncccc1C(=O)OCC(=O)Nc1ccc(C)c(S(=O)(=O)N2CCOCC2)c1	i	nt	i	i	i	i
CCCCc1c(Cc2ccccc2)ncn1CCc1ccccc1OC	i	nt	58.2	i	nt	i
OC1CCN(c2c3c(nc4cc(-c5cccc(F)c5)nn24)CCCC3)CC1	-18.5	i	nt	i	i	nt
CN1C(=O)c2cc(NC(=O)c3ccc(F)c(F)c3)ccc2OC[C@@H]2O[C@H](CC(=O)N[C@H]3CCN(Cc4ccccc4)C3)CC[C@@H]21	i	nt	i	i	nt	i
SMILES	Ecoli rRNA inh	miR-122 sensor	HIV Env fusion	S100A4 inh HTS	Vif inh	FN deposition inh
OC[C@@H]1CC[C@@H]2O[C@H](CCc3ccc(C#CCc4ccccc4)cc3)[C@@H](n3cc(-c4ccccc4)nn3)C[C@@H]2O1	nt	nt	nt	i	nt	nt
O=C(NCc1ccccc1)c1cccc(S(=O)(=O)N2CCCCC2)c1	i	i	i	i	i	i
CCOC(=O)CNC(=S)N(Cc1ccccc1)Cc1ccccc1F	-33.8	nt	i	i	i	i
CN1/C(=C\C=C(C#N)C#N)C(C)(C)c2ccccc21	i	i	i	160	119	i
COc1ccc(S(=O)(=O)Nc2ccc3c(c2)C(=O)N([C@H](C)CO)C[C@H](C)[C@H](CN(C)C(=O)Nc2ccccc2)OCCCC[C@H](C)O3)cc1	i	i	59.8[16.7 µM]	107.5	nt	i
O=[N+]([O-])c1ccc(CN2CCN(c3ccc([N+](=O)[O-])cc3)CC2)cc1	i	nt	i	i	nt	i
CCNC(=O)C[C@H]1CC[C@H]2[C@@H](COc3ccc(NC(=O)Cc4ccccc4)cc3C(=O)N2C)O1	i	i	i	i	nt	i
CCOC(=O)C1=C(C)N(C[C@@H]2CC[C@@H](Cc3ccc(-c4ccccc4)cc3)O2)C(=O)NC1c1ccc(-c2ccccc2)cc1 (stereo not given in full)	i	i	71.6	i	nt	nt
C[C@H](CO)N1C[C@H](C)[C@H](CN(C)CC2CC2)Oc2ccc(NS(=O)(=O)c3cn(C)cn3)cc2CC1=O	i	i	i	i	nt	i
Cc1ccc(Cn2nnc3c(=O)n(Cc4cccc(C)c4)cnc32)cc1	nt	i	nt	nt	i	nt
COc1ccc2c(C)nc(Nc3nc(C)c(C)c(=O)[nH]3)nc2c1	nt	i	66	nt	i	nt
COC(=O)[C@]12C[C@H](CC(=O)NCc3cccc4ccccc34)C(=O)N(Cc3ccc4c(c3)OCO4)C1=C[C@H](C(C)(C)C)O[C@@H]2C	i	nt	56	i	nt	i
CCc1ccc(NC(=O)c2nc(S(=O)(=O)Cc3ccccc3)ncc2Cl)cc1	i	i	?	i	i	51
O=S(=O)(/C(=C/c1ccc(C(F)(F)F)cc1)c1nc2ccccc2[nH]1)c1ccccc1	nt	nt	i	nt	nt	65
CO[C@@H]1CN(C)C(=O)c2cc(NC(C)=O)ccc2OC[C@H](C)N(C(=O)c2ccccn2)C[C@H]1C	i	i	i	i	nt	i
COc1ccc2c3c(n(C)c2c1)[C@H](CO)N(CC1CC1)CC31CCN(S(=O)(=O)c2cn(C)cn2)CC1	i	nt	nt	i	nt	nt
Cc1ccc(C#N)c(SCc2ccccc2F)n1	-25	i	i	i	i	i
COc1cccc(C(=O)N2C[C@H]3[C@@H](c4ccccc42)[C@@H](CO)N3C(=O)NC(C)C)c1	i	i	nt	nt	nt	nt
CCN1C(=O)C(CC(=O)Nc2ccc(OC)cc2)N(CCN2CCOCC2)C1=S (stereo not given)	i	i	i	i	i	i
Cc1cccc(NC(=O)CSCC(=O)Nc2cc(S(=O)(=O)N3CCOCC3)ccc2N2CCCC2)c1	i	nt	i	i	nt	nt
COc1cc(SC)ccc1C(=O)Nc1ccccc1	nt	i	i	nt	i	i
